From ChEMBL document CHEMBL1143315, “Investigation of ketone warheads as alternatives to the nitrile for preparation of potent and selective cathepsin K inhibitors” (Bioorg Med Chem Lett, 2009) come the findings set out here.

Where only a bound is given, the exact number is not on record here.

One series concerns the target Cathepsin K (Homo sapiens, UniProt P43235). Description: Inhibition of humanized rabbit cathepsin K.
The species named for series [1] is Homo sapiens. Put plainly: Selectivity ratio of IC50 for human cathepsin L to IC50 for humanized rabbit cathepsin K.
The species entered for series [2] is Homo sapiens. Description: Selectivity ratio of IC50 for human cathepsin B to IC50 for humanized rabbit cathepsin K.
The species entered for series [3] is Homo sapiens. Description: Selectivity ratio of IC50 for human cathepsin S to IC50 for humanized rabbit cathepsin K.
Series [4] is described as follows: Half life in rat at 2 to 5 mg/kg, iv. It counts as ADME, organism-based. The arrangement: dose 2-5 mg/kg, route intravenous. The settings on record: in vivo. In short, it runs like this: (§1)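 Rats were given a single IV dose of 2–5 mg/kg in 60% PEG 200. Half-life (t1/2) and clearance (Cl, mL/min/kg) were taken from the plasma profile. Where two distinct phases were seen, separate t1/2a and terminal t1/2b values were calculated.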

The nature of series [5]: Clearance in rat at 2 to 5 mg/kg, iv. It counts as ADME, organism-based. Further details: dose 2-5 mg/kg, route intravenous. The settings on record: in vivo. In short, it runs like this: as §1
Series [6] is described as follows: Terminal half life in rat at 2 to 5 mg/kg, iv. The arrangement: dose 2-5 mg/kg, route intravenous. The format is ADME, organism-based. The settings on record: in vivo, read-out: beta t1/2 (converted). In short, it runs like this: as §1
A short description of series [7]: Primary phase half life in rat at 2 to 5 mg/kg, iv. It counts as ADME, organism-based. The arrangement: dose 2-5 mg/kg, route intravenous. The settings on record: in vivo, read-out: alphat1/2 (converted). In short, it runs like this: as §1
The next series is filed under the species Rattus norvegicus. Description: Metabolic stability in rat hepatocytes assessed as compound remaining after 2 hrs.

One may read the IC50 as the midpoint of a concentration-inhibition curve. `CC(C)(F)C[C@H](N[C@@H](c1ccc(-c2ccc(S(C)(=O)=O)cc2)cc1)C(F)(F)F)C(=O)NC1CN(C(=O)c2ccccc2)CC1=O` (stereo not given in full) showed an IC50 against Cathepsin K of 2.9 nM. For the same compound, the Ratio IC50 in the series listed under Homo sapiens [1] amounted to 197; in the series filed under Homo sapiens [2] it was 188; in the series listed under Homo sapiens [3], 14.
For `CC(C)(F)C[C@H](N[C@@H](c1ccc(-c2ccc(S(C)(=O)=O)cc2)cc1)C(F)(F)F)C(=O)NC1CN(C(N)=O)CC1=O` (stereo not given in full) the same measures were 7.3 nM, 40, 355 and 104.
Usually clearance stands for the volume of plasma or blood freed of the substance per unit of time. The low end stands for inefficient removal, the high end for efficient removal. As for `CC(C)(F)C[C@H](N[C@@H](c1ccc(-c2ccc(S(C)(=O)=O)cc2)cc1)C(F)(F)F)C(=O)NC1(C#N)CC1` [ODANACATIB], half-maximal inhibition at Cathepsin K (IC50) required 0.2 nM. The half-life in [4] is 6 h. Further, the clearance in [5] is 2 mL/min/kg.
On Cathepsin K, `CC(C)(F)C[C@H](N[C@@H](c1ccc(-c2ccc(S(C)(=O)=O)cc2)cc1)C(F)(F)F)C(=O)NC1CN(C(=O)Nc2ccccc2)CC1=O` (stereo not given in full) returned a half-inhibitory concentration (IC50) of 7.3 nM. For the same compound, the results for the Ratio IC50 in the series filed under Homo sapiens [1], in the series filed under Homo sapiens [2] and in the series filed under Homo sapiens [3] were 40, 355 and 104, respectively.
The compound `CC(C)(F)C[C@H](N[C@@H](c1ccc(-c2ccc(S(C)(=O)=O)cc2)cc1)C(F)(F)F)C(=O)NC1CNCC1=O` (stereo not given in full) showed an IC50 against Cathepsin K of 9.8 nM. Further, the Ratio IC50 is 16 in the series listed under Homo sapiens [1], 485 in the series listed under Homo sapiens [2] and 159 in the series filed under Homo sapiens [3].
For `CC(C)(F)C[C@H](N[C@@H](c1ccc(-c2ccc(S(C)(=O)=O)cc2)cc1)C(F)(F)F)C(=O)NC1CCCN(S(C)(=O)=O)CC1=O` (stereo not given in full) the same measures were 16 nM, 617, more than 1000 and 114.
In turn, `CC(C)(F)C[C@H](N[C@@H](c1ccc(-c2ccc(S(C)(=O)=O)cc2)cc1)C(F)(F)F)C(=O)NC1CN(S(C)(=O)=O)CC1=O` (stereo not given in full) showed a half-inhibitory concentration (IC50) against Cathepsin K of 27 nM. Also, the Ratio IC50 came out at 158 in the series filed under Homo sapiens [1], 370 in the series listed under Homo sapiens [2] and 313 in the series filed under Homo sapiens [3].
Regarding `COC(=O)N1CC(=O)C(NC(=O)[C@H](CC(C)(C)F)N[C@@H](c2ccc(-c3ccc(S(C)(=O)=O)cc3)cc2)C(F)(F)F)C1` (stereo not given in full), the IC50 against Cathepsin K was 4.3 nM. In series [4], the half-life is 2.8 h. Besides, in series [5], the clearance is 40 mL/min/kg.
What is called fraction remaining is what is left of the initial amount, in per cent. For the compound `CC(C)(F)C[C@H](N[C@@H](c1ccc(-c2ccc(S(C)(=O)=O)cc2)cc1)C(F)(F)F)C(=O)NC1CCCN(S(=O)(=O)c2ccccn2)CC1=O` (stereo in doubt; 9) [listing 1 of 2 here], half-maximal inhibition against Cathepsin K (IC50) was put at 2 nM. The half-life in [6] was 11 h; in [7] it was 0.6 h. For the same compound, the clearance in series [5] amounted to 46 mL/min/kg. Also, the amount remaining at 2 h in the series listed under Rattus norvegicus was determined as 56%.
In the case of `CC(C)(F)C[C@H](N[C@@H](c1ccc(-c2ccc(S(C)(=O)=O)cc2)cc1)C(F)(F)F)C(=O)NC1CN(S(=O)(=O)c2ccccn2)CC1=O` (stereo not given in full), the 50% inhibitory concentration (IC50) on Cathepsin K came out at 85 nM. The compound further showed a half-life in series [4] of 1.3 h. This compound showed a clearance in [5] of 43 mL/min/kg.
Consider `CC(C)(F)C[C@H](N[C@@H](c1ccc(-c2ccc(S(C)(=O)=O)cc2)cc1)C(F)(F)F)C(=O)NC1CCCN(S(=O)(=O)c2ccccn2)CC1=O` (stereo in doubt; 11) [listing 1 of 2 here], for which the Ratio IC50 in the series listed under Homo sapiens [1] was 681; in the series filed under Homo sapiens [2] it was more than 1000; in the series filed under Homo sapiens [3], 35.
The compound `CC(C)(F)C[C@H](N[C@@H](c1ccc(-c2ccc(S(C)(=O)=O)cc2)cc1)C(F)(F)F)C(=O)NC1CN(C(=O)OC(C)(C)C)CC1=O` (stereo not given in full) returned a half-inhibitory concentration (IC50) on Cathepsin K of 3.9 nM. The figures for the Ratio IC50 in the series listed under Homo sapiens [1], in the series listed under Homo sapiens [2] and in the series listed under Homo sapiens [3] were 403, 27 and 29, respectively.
`CC(=O)N1CC(=O)C(NC(=O)[C@H](CC(C)(C)F)N[C@@H](c2ccc(-c3ccc(S(C)(=O)=O)cc3)cc2)C(F)(F)F)C1` (stereo not given in full) came in with a 50% inhibitory concentration (IC50) against Cathepsin K of 4.2 nM. In series [4], the half-life is 1.2 h. Also, the clearance in [5] came to 67 mL/min/kg. For the same compound, the Ratio IC50 in the series filed under Homo sapiens [1] was more than 1000; in the series listed under Homo sapiens [2] it was more than 1000; in the series listed under Homo sapiens [3], 604.
`CC(C)(F)C[C@H](N[C@@H](c1ccc(-c2ccc(S(C)(=O)=O)cc2)cc1)C(F)(F)F)C(=O)NC1CCCN(S(=O)(=O)c2ccccn2)CC1=O` (stereo in doubt; 10) [listing 1 of 2 here]: the IC50 against Cathepsin K amounted to 10 nM.
For the compound `CC(C)(F)C[C@H](N[C@@H](c1ccc(-c2ccc(S(C)(=O)=O)cc2)cc1)C(F)(F)F)C(=O)NC1CCCN(S(=O)(=O)Cc2ccccc2)CC1=O` (stereo not given in full), at Cathepsin K, it took 159 nM to reach half-maximal inhibition (IC50). Besides, the Ratio IC50 in the series listed under Homo sapiens [1] was more than 63; in the series filed under Homo sapiens [2] it was 50; in the series listed under Homo sapiens [3], 8.
Consider `CC(C)(F)C[C@H](N[C@@H](c1ccc(-c2ccc(S(C)(=O)=O)cc2)cc1)C(F)(F)F)C(=O)NC1CCCN(S(=O)(=O)c2ccccn2)CC1=O` (stereo in doubt; 11) [listing 2 of 2 here], for which the IC50 on Cathepsin K amounted to 1.8 nM.
As for `CC(C)(F)C[C@H](N[C@@H](c1ccc(-c2ccc(S(C)(=O)=O)cc2)cc1)C(F)(F)F)C(=O)NC1CCN(c2ccccc2S(C)(=O)=O)CC1=O` (stereo not given in full), the IC50 against Cathepsin K worked out at 6.9 nM. The Ratio IC50 in the series listed under Homo sapiens [1] was determined as 91; in the series filed under Homo sapiens [2] it was 1; in the series filed under Homo sapiens [3], 3.9.
For `CC(C)(F)C[C@H](N[C@@H](c1ccc(-c2ccc(S(C)(=O)=O)cc2)cc1)C(F)(F)F)C(=O)NC1CCCNCC1=O` (stereo not given in full) the same measures were 33 nM, 236, 303 and 179.
On Cathepsin K, `COC(=O)NCC(=O)CNC(=O)[C@H](CC(C)(C)F)N[C@@H](c1ccc(-c2ccc(S(C)(=O)=O)cc2)cc1)C(F)(F)F` showed a half-maximal inhibitory concentration (IC50) of 45 nM. The half-life in series [4] was 1.1 h. Moreover, the clearance in series [5] came to 17 mL/min/kg. For the same compound, the figures for the Ratio IC50 in the series filed under Homo sapiens [1], in the series listed under Homo sapiens [2] and in the series listed under Homo sapiens [3] were 152, 148 and 38, respectively.
With `CC(C)(F)C[C@H](N[C@@H](c1ccc(-c2ccc(S(C)(=O)=O)cc2)cc1)C(F)(F)F)C(=O)NC1CCCN(S(=O)(=O)c2ccccn2)CC1=O` (stereo in doubt; 10) [listing 2 of 2 here], the values for the Ratio IC50 in the series filed under Homo sapiens [1], in the series filed under Homo sapiens [2] and in the series listed under Homo sapiens [3] were more than 1000, more than 1000 and 54, respectively.
For `CC(C)(F)C[C@H](N[C@@H](c1ccc(-c2ccc(S(C)(=O)=O)cc2)cc1)C(F)(F)F)C(=O)NC1CN(C(=O)NCc2ccccc2)CC1=O` (stereo not given in full), the IC50 against Cathepsin K was 15 nM. The Ratio IC50 came to 667 in the series filed under Homo sapiens [1], 53 in the series listed under Homo sapiens [2] and 36 in the series filed under Homo sapiens [3].
With `CC(C)(F)C[C@H](N[C@@H](c1ccc(-c2ccc(S(C)(=O)=O)cc2)cc1)C(F)(F)F)C(=O)NC1CCCN(S(=O)(=O)c2ccccn2)CC1=O` (stereo in doubt; 9) [listing 2 of 2 here], the figures for the Ratio IC50 in the series listed under Homo sapiens [1], in the series listed under Homo sapiens [2] and in the series listed under Homo sapiens [3] were 939, more than 1000 and 45, respectively.
At Cathepsin K, `CC(C)(F)C[C@H](N[C@@H](c1ccc(-c2ccc(S(C)(=O)=O)cc2)cc1)C(F)(F)F)C(=O)NC1CCN(S(=O)(=O)c2ccccn2)CC1=O` (stereo not given in full) yielded an IC50 of 5.7 nM. Further, the half-life in series [4] was 0.6 h. The same compound displayed a clearance in series [5] of 24 mL/min/kg. Besides, the Ratio IC50 in the series filed under Homo sapiens [1] amounted to 621; in the series listed under Homo sapiens [2] it was 232; in the series filed under Homo sapiens [3], 22.
In turn, `CC(C)(F)C[C@H](N[C@@H](c1ccc(-c2ccc(S(C)(=O)=O)cc2)cc1)C(F)(F)F)C(=O)NC1CN(C(=O)NS(=O)(=O)c2ccccc2)CC1=O` (stereo not given in full) returned a 50% inhibitory concentration (IC50) against Cathepsin K of 68 nM. Also, the Ratio IC50 in the series listed under Homo sapiens [1] was more than 147; in the series filed under Homo sapiens [2], 9; in the series listed under Homo sapiens [3], more than 6.
For `CCOC(=O)N1CCC(NC(=O)[C@H](CC(C)(C)F)N[C@@H](c2ccc(-c3ccc(S(C)(=O)=O)cc3)cc2)C(F)(F)F)C(=O)C1` (stereo not given in full) the same measures were 9 nM, more than 1000, 364 and 10.
The matching figures for `CC(C)(F)C[C@H](N[C@@H](c1ccc(-c2ccc(S(C)(=O)=O)cc2)cc1)C(F)(F)F)C(=O)NC1CCCN(S(=O)(=O)c2cccc[n+]2[O-])CC1=O` (stereo not given in full): 2.6 nM, 984, more than 1000 and 33.
For `CCOC(=O)N1CC(=O)C(NC(=O)[C@H](CC(C)(C)F)N[C@@H](c2ccc(-c3ccc(S(C)(=O)=O)cc3)cc2)C(F)(F)F)C1` (stereo not given in full), on Cathepsin K, inhibition was half-maximal at 1.6 nM (IC50). Further, the half-life in [4] is 2.1 h. The compound further yielded a clearance in series [5] of 53 mL/min/kg.
For the compound `CC(C)(F)C[C@H](N[C@@H](c1ccc(-c2ccc(S(C)(=O)=O)cc2)cc1)C(F)(F)F)C(=O)NC1CCN(c2ccccc2)CC1=O` (stereo not given in full), the IC50 on Cathepsin K is 8.3 nM. Further, the Ratio IC50 in the series listed under Homo sapiens [1] was found to be 101; in the series filed under Homo sapiens [2], 2; in the series listed under Homo sapiens [3] it was 8.
The matching figures for `CCOC(=O)N1CCCC(NC(=O)[C@H](CC(C)(C)F)N[C@@H](c2ccc(-c3ccc(S(C)(=O)=O)cc3)cc2)C(F)(F)F)C(=O)C1` (stereo not given in full): 54 nM, more than 185, more than 185 and 46.
